From ChEMBL document CHEMBL5303300, “EUbOPEN Chemogenomics Library - Multiplex” (2023)
Several values for one entry are separate records, joined by “and”; a condition that tells them apart may be missing. Identical values can stand only once.

Experiments:
Fibroblast = assay: Multiplex assay against human fibroblast; format: toxicity, cell-based; settings: number of replicates 2
Method in brief: (§1)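 Cells were classed with CellPathfinder machine-learning gating, first as Hoechst high-intensity objects or normal cells, then (normal cells) as healthy, pyknosed or fragmented nuclei, and finally (pyknosed cells) as mitotic or apoptotic. Staining of live cells at seeding used Hoechst33342, BioTracker Green Microtubule Cytoskeleton Dye, MitoTracker Red and Annexin V Alexa Fluor 680, with imaging on a CQ1 microscope at 37°C and 5% CO2 after compound addition. Tubulin, mitochondrial-mass and membrane-permeability phenotypes are per cents of healthy-nucleus cells.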

HEK-293T = assay: Multiplex assay against HEK293T; format: toxicity, cell-based; settings: human, number of replicates 2; method in brief: as §1
[1] = 12 h, 1 µM, compound concentration 1 uM
[2] = 12 h, 10 µM, compound concentration 10 uM
[3] = 24 h, 1 µM, compound concentration 1 uM
[4] = 24 h, 10 µM, compound concentration 10 uM
[5] = 48 h, 1 µM, compound concentration 1 uM
[6] = 48 h, 10 µM, compound concentration 10 uM

Q: Which results are given for COc1cc2nc(-c3cc(F)ccc3O)nc(N[C@@H]3CNC[C@H]3C(C)(C)O)c2cc1OC.Cl.Cl?
A: Population Apoptotic (%) (Fibroblast; [1]): 35% and 34%; Population Healthy Nuclei (%) (Fibroblast; [1]): 60% and 58%; Population Hoechst High Intensity Objects (%) (Fibroblast; [1]): 0%; Population Membrane Permeable-Phenotype (%) (Fibroblast; [1]): 11% and 9%; Population Mitochondria Different-Phenotype (%) (Fibroblast; [1]): 0% and 2%; Population Mitotic Cells (%) (Fibroblast; [1]): 65%; Population Normal (%) (Fibroblast; [1]): 100%; Population Pyknosed Nuclei (%) (Fibroblast; [1]): 33% and 24%; Population Tubulin-Different-Phenotype (%) (Fibroblast; [1]): 48% and 46%; Total Cell Count (Fibroblast; [1]): 178 and 189; Population Apoptotic (%) (Fibroblast; [2]): 72% and 73%; Population Healthy Nuclei (%) (Fibroblast; [2]): 8% and 16%; Population Hoechst High Intensity Objects (%) (Fibroblast; [2]): 0%; Population Mitochondria Different-Phenotype (%) (Fibroblast; [2]): 26% and 25%; Population Mitotic Cells (%) (Fibroblast; [2]): 27% and 26%; Population Normal (%) (Fibroblast; [2]): 99% and 100%; Population Pyknosed Nuclei (%) (Fibroblast; [2]): 85% and 67%; Population Tubulin-Different-Phenotype (%) (Fibroblast; [2]): 86% and 67%; Total Cell Count (Fibroblast; [2]): 170 and 187; Population Apoptotic (%) (Fibroblast; [3]): 44% and 53%; Population Fragmented Nuclei (%) (Fibroblast; [3]): 15% and 17%; Population Healthy Nuclei (%) (Fibroblast; [3]): 63% and 65%; Population Hoechst High Intensity Objects (%) (Fibroblast; [3]): 0%; Population Membrane Permeable-Phenotype (%) (Fibroblast; [3]): 4% and 1%; Population Mitochondria Different-Phenotype (%) (Fibroblast; [3]): 0% and 3%; Population Mitotic Cells (%) (Fibroblast; [3]): 55% and 46%; Population Normal (%) (Fibroblast; [3]): 99% and 100%; Population Pyknosed Nuclei (%) (Fibroblast; [3]): 21% and 17%; Population Tubulin-Different-Phenotype (%) (Fibroblast; [3]): 26% and 37%; Total Cell Count (Fibroblast; [3]): 211 and 188; Population Apoptotic (%) (Fibroblast; [4]): 87% and 93%; Population Healthy Nuclei (%) (Fibroblast; [4]): 1% and 2%; Population Hoechst High Intensity Objects (%) (Fibroblast; [4]): 0%; Population Membrane Permeable-Phenotype (%) (Fibroblast; [4]): 50% and 25%; Population Mitochondria Different-Phenotype (%) (Fibroblast; [4]): 0% and 25%; Population Mitotic Cells (%) (Fibroblast; [4]): 12% and 6%; Population Normal (%) (Fibroblast; [4]): 100%; Population Pyknosed Nuclei (%) (Fibroblast; [4]): 92% and 80%; Population Tubulin-Different-Phenotype (%) (Fibroblast; [4]): 50%; Total Cell Count (Fibroblast; [4]): 168; Population Apoptotic (%) (Fibroblast; [5]): 59% and 75%; Population Fragmented Nuclei (%) (Fibroblast; [5]): 13% and 17%; Population Healthy Nuclei (%) (Fibroblast; [5]): 75% and 70%; Population Hoechst High Intensity Objects (%) (Fibroblast; [5]): 0%; Population Membrane Permeable-Phenotype (%) (Fibroblast; [5]): 4% and 1%; Population Mitochondria Different-Phenotype (%) (Fibroblast; [5]): 1% and 0%; Population Mitotic Cells (%) (Fibroblast; [5]): 40% and 25%; Population Normal (%) (Fibroblast; [5]): 100%; Population Pyknosed Nuclei (%) (Fibroblast; [5]): 10% and 12%; Population Tubulin-Different-Phenotype (%) (Fibroblast; [5]): 27% and 11%; Total Cell Count (Fibroblast; [5]): 201 and 191; Population Apoptotic (%) (Fibroblast; [6]): 94% and 92%; Population Fragmented Nuclei (%) (Fibroblast; [6]): 18% and 9%; Population Healthy Nuclei (%) (Fibroblast; [6]): 3% and 4%; Population Hoechst High Intensity Objects (%) (Fibroblast; [6]): 0%; Population Membrane Permeable-Phenotype (%) (Fibroblast; [6]): 33% and 42%; Population Mitochondria Different-Phenotype (%) (Fibroblast; [6]): 0%; Population Mitotic Cells (%) (Fibroblast; [6]): 5% and 7%; Population Normal (%) (Fibroblast; [6]): 100% and 99%; Population Pyknosed Nuclei (%) (Fibroblast; [6]): 77% and 85%; Population Tubulin-Different-Phenotype (%) (Fibroblast; [6]): 33% and 85%; Total Cell Count (Fibroblast; [6]): 171 and 162; Population Apoptotic (%) (HEK-293T; [1]): 40% and 65%; Population Fragmented Nuclei (%) (HEK-293T; [1]): 4% and 3%; Population Healthy Nuclei (%) (HEK-293T; [1]): 86% and 83%; Population Hoechst High Intensity Objects (%) (HEK-293T; [1]): 6% and 5%; Population Membrane Permeable-Phenotype (%) (HEK-293T; [1]): 4% and 3%; Population Mitochondria Different-Phenotype (%) (HEK-293T; [1]): 24% and 25%; Population Mitotic Cells (%) (HEK-293T; [1]): 59% and 34%; Population Normal (%) (HEK-293T; [1]): 93% and 94%; Population Pyknosed Nuclei (%) (HEK-293T; [1]): 9% and 13%; Population Tubulin-Different-Phenotype (%) (HEK-293T; [1]): 78%; Total Cell Count (HEK-293T; [1]): 681 and 543; Population Apoptotic (%) (HEK-293T; [2]): 78% and 80%; Population Fragmented Nuclei (%) (HEK-293T; [2]): 2%; Population Healthy Nuclei (%) (HEK-293T; [2]): 62% and 61%; Population Hoechst High Intensity Objects (%) (HEK-293T; [2]): 7% and 8%; Population Membrane Permeable-Phenotype (%) (HEK-293T; [2]): 4% and 2%; Population Mitochondria Different-Phenotype (%) (HEK-293T; [2]): 82% and 75%; Population Mitotic Cells (%) (HEK-293T; [2]): 21% and 19%; Population Normal (%) (HEK-293T; [2]): 92% and 91%; Population Pyknosed Nuclei (%) (HEK-293T; [2]): 35%; Population Tubulin-Different-Phenotype (%) (HEK-293T; [2]): 97%; Total Cell Count (HEK-293T; [2]): 476 and 483; Population Apoptotic (%) (HEK-293T; [3]): 47% and 69%; Population Fragmented Nuclei (%) (HEK-293T; [3]): 6%; Population Healthy Nuclei (%) (HEK-293T; [3]): 85% and 84%; Population Hoechst High Intensity Objects (%) (HEK-293T; [3]): 8% and 9%; Population Membrane Permeable-Phenotype (%) (HEK-293T; [3]): 3%; Population Mitochondria Different-Phenotype (%) (HEK-293T; [3]): 12% and 17%; Population Mitotic Cells (%) (HEK-293T; [3]): 52% and 30%; Population Normal (%) (HEK-293T; [3]): 91% and 90%
